Results on 64 compounds are retold here after PubChem BioAssay AID720574 (Broad Institute, 2013).

Where “and” joins values, the source holds several entries; their conditions need not be identical. Identical values can stand only once. About 140 (0.15%) of roughly 96,000 compounds were called active.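 Rule for the calls: active = mean replicate inhibition above about 25%, with at least 55% of replicates also reaching it (limit read from the data, passing the limit was not always enough); inconclusive = only one of those two conditions met; inactive = neither condition met.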 This excerpt belongs to a sample that is enriched for actives. The source holds several records for some structures; these can differ, active in one and inactive in another.

Chain of Lysine-specific demethylase 4C (Homo sapiens) (Q9H3R0 2-372 limits assumed): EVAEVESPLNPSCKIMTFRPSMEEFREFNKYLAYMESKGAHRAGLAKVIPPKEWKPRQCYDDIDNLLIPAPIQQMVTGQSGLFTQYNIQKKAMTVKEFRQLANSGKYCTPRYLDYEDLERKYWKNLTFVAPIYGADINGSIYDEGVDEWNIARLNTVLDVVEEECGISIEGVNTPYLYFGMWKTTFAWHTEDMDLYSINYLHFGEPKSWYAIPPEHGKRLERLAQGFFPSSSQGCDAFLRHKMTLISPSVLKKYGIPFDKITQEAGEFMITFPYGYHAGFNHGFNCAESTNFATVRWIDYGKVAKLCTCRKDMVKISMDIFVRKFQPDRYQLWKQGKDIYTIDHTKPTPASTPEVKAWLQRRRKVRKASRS

The experiment concerns the target Lysine-specific demethylase 4C (Homo sapiens) (UniProt Q9H3R0). As to the kind of experiment: KDM4C H3K9me3 demethylation inhibition – biochemical, single concentration HTS, primary screen (AID 720574). Conditions: GST-KDM4C 2-372, H3K9me3 peptide, LANCE TR-FRET; at 12.5 µM; stronger effect = higher value. A digest of the protocol:
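Material: GST-tagged GASC-1 (JMJD2C) catalytic fragment, aa 2-372 / Quantity: enzyme final amount 10 nM / Medium: HEPES buffer, pH 7.5, plus ascorbate / Doses: one test concentration per compound / Incubation: 30 min reaction, 60 min detection, RT / Measured by: LANCE TR-FRET / Read-out: inhibition from TR-FRET ratio decrease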
Regarding `O=C(c1ccccn1)N1CC2(C1)[C@@H](c1ccccc1)[C@@H](CO)N2C(=O)C1CCC1`, the inhibition was -1.3% (inactive). The figure for `CN1C(=O)c2cc(NC(=O)C3CCCC3)ccc2OC[C@@H]2O[C@@H](CC(=O)NCCc3ccncc3)CC[C@@H]21` is 1.45% (inactive); for `CCS(=O)(=O)Nc1ccc2c(c1)C(=O)N(C)[C@H]1CC[C@@H](CC(=O)N3CCCCC3)O[C@H]1CO2` it is -0.234% (inactive); for `CO[C@H]1CN(C)C(=O)c2ccc(NC(C)=O)cc2OC[C@H](C)N(C(=O)Cc2ccccn2)C[C@@H]1C` it is 0.463% (inactive). For `COc1ccc2c3c(n(C)c2c1)[C@@H](CO)N(C(=O)Nc1ccc(F)cc1)CC31CN(C(=O)NC(C)C)C1`, the inhibition is -0.434% (inactive).

As for `O=C(NCC[C@H]1CC[C@H](NS(=O)(=O)c2ccccc2)[C@H](CO)O1)c1cc(Cl)cc(Cl)c1`, the inhibition was -1.8% (inactive). For the compound `CO[C@@H]1CN(C)C(=O)c2cc(NC(=O)Nc3ccccc3F)ccc2OC[C@H](C)NC[C@H]1C`, the inhibition was 0.557% (inactive).

For the compound `COCC(=O)N1[C@H](CO)[C@H](c2ccccc2)C12CN(C(=O)NC1CCCCC1)C2`, the inhibition was 0.705% (inactive). As to `O=C(Nc1ccccc1F)N1CC(=O)N2[C@H](C1)[C@H](c1ccc(C#Cc3ccc(F)cc3)cc1)[C@@H]2CO`, the inhibition is 1.34% (inactive).

For `CC(C)NC(=O)N[C@@H]1CC[C@@H](CCNS(=O)(=O)Cc2ccccc2)O[C@@H]1CO`, the inhibition was -0.501% (inactive). The figure for `C[C@H](CO)N1C[C@H](C)[C@@H](CN(C)S(C)(=O)=O)Oc2cc(C#CC3CC3)ccc2S1(=O)=O` is 4.29% (inactive); for `O=C(C[C@@H]1C=C[C@@H](NC(=O)c2cccnc2)[C@H](CO)O1)NCc1ccncn1` it is 1.05% (inactive); for `O=C(Cc1ccncc1)N1CC[C@@H]2[C@@H](CO)Nc3ccc(C4=CCCCC4)cc3[C@@H]21` it is 0.328% (inactive). For the compound `CCCNC(=O)N1CC2(C1)[C@H](c1ccccc1)[C@@H](CO)N2C(=O)C1CC1`, the inhibition is 1.13% (inactive). For `O=C(CN1CCOCC1)N1CC(=O)N2[C@H](C1)[C@H](c1ccc(/C=C/c3ccccc3)cc1)[C@@H]2CO`, the inhibition was 0.257% (inactive). For the compound `O=C(C[C@H]1CC[C@H]2[C@@H](COC[C@H](O)CN2S(=O)(=O)c2cccc(F)c2)O1)NC1CCC1`, the inhibition was 0.711% (inactive). For `C[C@H]1CCCCO[C@H](CN(C)C(=O)Nc2ccc(F)cc2)[C@@H](C)CN([C@@H](C)CO)C(=O)c2cc(NC(=O)CCC(F)(F)F)ccc2O1`, the inhibition is 1.63% (inactive). In the case of `CN1CCN(C(=O)C[C@@H]2CC[C@@H]3[C@@H](COc4ccc(NC(=O)c5ccc(F)c(F)c5)cc4C(=O)N3C)O2)CC1`, the inhibition was -0.587% (inactive). The figure for `COc1ccc(S(=O)(=O)N(C)C[C@H]2Oc3c(NC(=O)CCCCCC(=O)Nc4ccccc4N)cccc3C(=O)N([C@H](C)CO)C[C@H]2C)cc1` is 0.35% (inactive). As to `CCC(=O)N(C)C[C@H]1Oc2ncc(-c3ccccc3OC)cc2C(=O)N([C@H](C)CO)C[C@H]1C`, the inhibition is 17.4% (inactive). For the compound `CN1C(=O)c2cc(NC(=O)C3CCC3)ccc2OC[C@@H]2O[C@@H](CC(=O)NCCc3ccncc3)CC[C@H]21`, the inhibition was 1.45% (inactive). Take `COCC#Cc1ccc([C@H]2[C@H](CO)N3C(=O)CN(C(=O)Nc4ccccc4F)C[C@@H]23)cc1`: the inhibition was 0.262% (inactive). As to `CN(C)C(=O)C[C@@H]1C[C@@H]2c3cc(NC(=O)NC4CCCCC4)ccc3O[C@@H]2[C@H](CO)O1`, the inhibition was -1.19% (inactive).

On to `COc1cccc(-c2ccc3n(c2=O)C[C@@H]2[C@@H](CO)[C@H](C(=O)NC4CCC4)[C@H]3N2C)c1`, for which the inhibition is 1.02% (inactive).

Consider `O=C(C[C@@H]1C=C[C@H](NC(=O)CN2CCOCC2)[C@@H](CO)O1)NC1CCC1`, for which the inhibition is -2.2% (inactive). On to `CO[C@H]1CN(C)C(=O)c2cc(NS(C)(=O)=O)ccc2OC[C@@H](C)N(C(=O)NC(C)C)C[C@@H]1C`, for which the inhibition was 1.54% (inactive). In the case of `Cc1ccc(S(=O)(=O)N[C@H]2CC[C@@H](CC(=O)N3CCc4ccccc4C3)O[C@H]2CO)cc1`, the inhibition was 0.126% (inactive). In the case of `CCCN(C)C[C@H]1Oc2ncc(-c3cccnc3)cc2C(=O)N([C@@H](C)CO)C[C@@H]1C`, the inhibition is -0.329% (inactive). As to `C[C@H](CO)N1C[C@H](C)[C@@H](CN(C)C(=O)c2ccncc2)Oc2cc(/C=C/c3ccccc3)ccc2S1(=O)=O`, the inhibition was -4.23% (inactive).

Consider `COc1ccc(S(=O)(=O)N[C@@H]2CC[C@@H](CC(=O)N3CCC(Cc4ccccc4)CC3)O[C@@H]2CO)cc1`, for which the inhibition was -0.232% (inactive). `COc1cccc(-c2ccc([C@@H]3[C@@H](CO)N4C(=O)CN(C(=O)C5CCCCC5)C[C@H]34)cc2)c1`: the inhibition was -0.874% (inactive). Consider `COCC(=O)N1CC2(C1)CN(C(=O)COC)[C@@H](CO)c1c2c2ccc(OC)cc2n1C`, for which the inhibition is 2.79% (inactive). The figure for `Cc1ccccc1-c1ccc(C2[C@@H]3CN(C(=O)C4CCCCC4)C[C@H]2N3)cc1` (some centres undefined) is 40% (active) and 1.58% (inactive). Consider `CCC(=O)Nc1ccc2c(c1)C(=O)N(C)[C@@H]1CC[C@H](CC(=O)NCc3ccccc3)O[C@H]1CO2`, for which the inhibition was 1.95% (inactive). As for `C[C@H](CO)N1C[C@H](C)[C@H](CN(C)CC2CCCCC2)OCCCC[C@H](C)Oc2ccc(NS(=O)(=O)c3ccc(F)cc3)cc2C1=O`, the figure is -1.51% (inactive). For the compound `Cc1ccc(S(=O)(=O)N(C)C[C@@H]2OCCCC[C@@H](C)Oc3ccc(NC(=O)Nc4ccc(C(F)(F)F)cc4)cc3C(=O)N([C@@H](C)CO)C[C@@H]2C)cc1`, the inhibition is 1.16% (inactive). `C[C@H](CO)N1C[C@H](C)[C@H](CN(C)C(=O)C2CC2)Oc2cc(-c3cccnc3)ccc2S1(=O)=O`: the inhibition is 0.237% (inactive). In the case of `O=C(C1CCCCC1)N1C[C@@H]2N[C@H](C1)C2c1ccc(-c2cccc(F)c2)cc1` (some centres undefined), the inhibition was 4.43% (inactive) and 0.21% (inactive). Regarding `CCCNC(=O)N(C)C[C@H]1Oc2cc(C#C[C@@H](C)O)ccc2S(=O)(=O)N([C@H](C)CO)C[C@H]1C`, the inhibition is 7.38% (inactive). Regarding `O=C(Cc1cccnc1)N1CC(=O)N2[C@@H](CO)[C@@H](c3ccc(C#CC4CCCCC4)cc3)[C@@H]2C1`, the inhibition was -0.852% (inactive). As for `O=C(Cc1ccccn1)N1CC(=O)N2[C@H](C1)[C@@H](c1ccc(-c3ccccc3)cc1)[C@@H]2CO`, the inhibition is 1.11% (inactive). With `COc1ccccc1S(=O)(=O)N[C@@H]1C=C[C@H](CC(=O)NCc2cccc(F)c2)O[C@H]1CO`, the inhibition was -0.0955% (inactive).

Consider `CNC(=O)C[C@@H]1CC[C@@H]2[C@@H](COc3ccc(NC(=O)Nc4ccccc4OC)cc3C(=O)N2C)O1`, for which the inhibition is -0.148% (inactive). In the case of `CCCN1C[C@H](C)[C@@H](OC)CN(C)C(=O)c2ccc(NC(=O)CC)cc2OC[C@@H]1C`, the inhibition was 2.58% (inactive). Regarding `Cc1ccccc1S(=O)(=O)N1[C@H](CO)[C@@H](c2ccc(-c3ccccc3)cc2)[C@@H]1C#N`, the inhibition is -3.67% (inactive). In the case of `Cn1cnc(CCNC(=O)C[C@@H]2CC[C@H]3[C@@H](COC[C@@H](O)CN3C(=O)Nc3ccc(Cl)cc3)O2)c1`, the inhibition was -0.915% (inactive).

As for `COc1ccc(C#Cc2ccc([C@H]3[C@H]4CN(C(=O)c5ccncc5)CC(=O)N4[C@H]3CO)cc2)cc1`, the inhibition was -3.07% (inactive).

With `O=C(C[C@H]1C[C@H]2c3cc(NC(=O)C4CCOCC4)ccc3O[C@H]2[C@@H](CO)O1)NCCN1CCCCC1`, the inhibition is 1.06% (inactive).

For `CN(C)C(=O)[C@@H]1[C@@H](CO)[C@@H]2Cn3c(cccc3=O)[C@H]1N2C(=O)c1ccc(F)cc1`, the inhibition is -1.64% (inactive). As for `COc1ccc2c3c(n(C)c2c1)[C@H](CO)N(Cc1ccc(F)cc1)CC31CN(CC2CCOCC2)C1`, the figure is -0.66% (inactive); as for `C/C=C/c1ccc([C@@H]2[C@H](CO)N(CC3CCOCC3)C23CN(S(=O)(=O)CC)C3)cc1`, 0.162% (inactive). On to `CO[C@@H]1CN(C)C(=O)c2ccc(NC(C)=O)cc2OC[C@@H](C)N(CC2CC2)C[C@H]1C`, for which the inhibition was 2.5% (inactive).

For the compound `CO[C@H]1CN(C)C(=O)c2ccc(NS(=O)(=O)c3ccccc3)cc2OC[C@@H](C)N(Cc2nccs2)C[C@@H]1C`, the inhibition was 0.175% (inactive). The figure for `COC(=O)C[C@H]1C[C@H]2c3cc(NC(=O)NC4CCCCC4)ccc3O[C@H]2[C@H](CO)O1` is 9.44% (inactive); for `COc1ccc(-c2cn(CC[C@H]3CC[C@@H](N)[C@H](CO)O3)nn2)cc1` it is -0.108% (inactive).

On to `C[C@H](CO)N1C[C@H](C)[C@@H](CN(C)Cc2ccc(-c3ccccc3)cc2)Oc2ccc(NC(=O)Cn3cnnn3)cc2C1=O`, for which the inhibition is -1.72% (inactive). Take `Cc1noc(C)c1NC(=O)N(C)C[C@@H]1OCCCC[C@H](C)Oc2ccc(NC(=O)c3ccccc3)cc2C(=O)N([C@@H](C)CO)C[C@@H]1C`: the inhibition was 1.18% (inactive). On to `O=C(C[C@@H]1CC[C@@H]2[C@H](COC[C@H](O)CN2Cc2cccc(-c3ccncc3)c2)O1)N1CCOCC1`, for which the inhibition was -0.984% (inactive). As for `O=C(CC(F)(F)F)N1C[C@H]2[C@@H](c3ccccc31)[C@H](CO)N2C(=O)Cc1ccccc1`, the inhibition is -2.83% (inactive).

For `CS(=O)(=O)N1CC2(C1)[C@H](c1ccccc1)[C@@H](CO)N2C(=O)c1ccccc1`, the inhibition is -0.995% (inactive). The figure for `CN1c2ccc(-c3cccc(F)c3)cc2[C@H]2[C@H](CCN2C(=O)C2CCCC2)[C@@H]1CO` is 5.91% (inactive); for `COc1ccc2c3c([nH]c2c1)[C@@H](CO)N(C(=O)Nc1ccc(F)cc1)CC31CN(S(C)(=O)=O)C1` it is -0.649% (inactive); for `CN(C)CC(=O)N1[C@@H](CO)[C@H](c2ccccc2)C12CN(C(=O)c1cccc(F)c1)C2` it is -0.471% (inactive).

`O=C(C1CCC1)N1C[C@@H]2N[C@H](C1)C2c1ccc(-c2cncnc2)cc1` (some centres undefined): the inhibition was 0.917% (inactive).
